Assay [1] relates to Xanthomonas campestris. Briefly: Antibacterial activity against Xanthomonas campestris DSM 2405. The format is functional.
The test system of assay [2] is Pseudomonas syringae. Briefly: Antibacterial activity against Pseudomonas syringae var.aptata DSM 50252. The format is functional.
For assay [3], the system named is Bacillus subtilis. Put plainly: Antibacterial activity against Bacillus subtilis DSM 347. The assay is classed as functional.
Assay [4] deals with Mammaliicoccus lentus. Briefly: Antibacterial activity against Staphylococcus lentus DSM 6672. The assay is classed as functional.
The test system of a further assay is Artemia salina. Briefly: Toxicity against Artemia salina assessed as number of immotile nauplii per well after 24 hrs. The assay is classed as organism-based. In a few lines: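 Compounds were serially diluted 2-fold over 50 to 0.781 µg/well in microplate wells, and the wells were dried before the brine shrimp nauplii were exposed.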
For assay [5], the system named is Xanthomonas campestris. Put plainly: Antibacterial activity against Xanthomonas campestris DSM 2405 at 40 ug/mL. The assay is classed as functional, organism-based.
For assay [6], the system named is Ralstonia solanacearum. Briefly: Antibacterial activity against Ralstonia solanacearum DSM 9544 at 40 ug/mL. The assay is classed as functional, organism-based.
The subject of assay [7] is Pseudomonas syringae. Briefly: Antibacterial activity against Pseudomonas syringae var.aptata DSM 50252 at 40 ug/mL. The assay is classed as functional, organism-based.
The subject of assay [8] is Bacillus subtilis. Briefly: Antibacterial activity against Bacillus subtilis DSM 347 at 40 ug/mL. The format is functional, organism-based.
For assay [9], the system named is Mammaliicoccus lentus. Put plainly: Antibacterial activity against Staphylococcus lentus DSM 6672 at 40 ug/mL. The assay is classed as functional, organism-based.
Assay [10] relates to Pseudomonas fluorescens. Briefly: Antibacterial activity against Pseudomonas fluorescens NCIMB 10586 at 40 ug/mL. The assay is classed as functional, organism-based.
The test system of assay [11] is Erwinia amylovora. Put plainly: Antibacterial activity against Erwinia amylovora at 40 ug/mL. The assay is classed as functional, organism-based.
A further assay relates to Escherichia coli. Put plainly: Antibacterial activity against Escherichia coli K12 DSM 489 at 40 ug/mL. The format is functional, organism-based.
Another assay concerns Nakaseomyces glabratus. Briefly: Antifungal activity against Candida glabrata DSM 6425 at 40 ug/mL. The format is functional, organism-based.
Assay [12] relates to Ralstonia solanacearum. Put plainly: Antibacterial activity against Ralstonia solanacearum DSM 9544. The format is functional.
Assay [13] has as its system Pseudomonas fluorescens. Briefly: Antibacterial activity against Pseudomonas fluorescens NCIMB 10586. The format is functional.
Assay [14] has as its system Erwinia amylovora. Put plainly: Antibacterial activity against Erwinia amylovora. The assay is classed as functional.
The test system of another assay is Galleria mellonella. Put plainly: Insecticidal activity against Galleria mellonella after 6 days. The format is functional, organism-based. The method in brief: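 Oral toxicity test on greater wax moth larvae. Compounds were dissolved at 1 mg/mL in 50% aqueous EtOH. Larvae were held at 35 °C for 6 days, then mortality and ability to spin silk were recorded. Four replicates were run, with two for one compound.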

Converted amounts (≈) assume the structure as drawn. The source made the active and inactive calls. Bridge positions count the residues as written; N and C are the ends. Square brackets hold non-standard residues; d marks the D form. Peptide text beside a SMILES is read from it. * marks the point of attachment. NMeF = CN[C@@H](Cc1ccccc1)C(=O)O; NMeL = CN[C@@H](CC(C)C)C(=O)O; NHPhenethyl = c1ccc(CCN*)cc1; PhAc = O=C(Cc1ccccc1)*; βAla = NCCC(=O)O

In general, MIC refers to the smallest concentration in the dilution series that meets the test's criterion for growth inhibition. As a reminder, the IC50 is the concentration needed to halve the response being measured. Regarding `CC(C)CC(NC(=O)[C@@H](O)[C@@H](O)C1CCCN1)C1Cc2cccc(O)c2C(=O)O1` (stereo partly specified), the minimal inhibitory concentration (MIC) with Xanthomonas campestris [1] was determined as 40 µg/mL (≈ 98.4 µM); against Pseudomonas syringae [2], 40 µg/mL (≈ 98.4 µM); in the assay with Bacillus subtilis [3], 20 µg/mL (≈ 49.2 µM). This compound displayed an Activity in the assay with Mammaliicoccus lentus [4] of 70%. The IC50 with Artemia salina is 9 µg/mL (≈ 22.1 µM).
As to `CC[C@H](C)C(=O)C(=O)NCCc1c[nH]c2ccccc12` [NEMATOPHIN], the result with Xanthomonas campestris [5], in the assay on Ralstonia solanacearum [6], in the assay with Pseudomonas syringae [7], with Bacillus subtilis [8], in the assay with Mammaliicoccus lentus [9] and with Pseudomonas fluorescens [10] was inactive. Moreover, the result in the assay on Erwinia amylovora [11], in the assay with Escherichia coli and in the assay with Nakaseomyces glabratus was inactive. In addition, the IC50 in the assay on Artemia salina came out at 50 µg/mL (≈ 184 µM).
Consider `C[C@H]1OC(=O)CCNC(=O)[C@H](Cc2c[nH]c3ccccc23)NC(=O)[C@H](Cc2c[nH]c3ccccc23)NC(=O)[C@H]1NC(=O)Cc1ccccc1` [XENEAMATIDE] (PhAc-TWW[βAla]; ester 1-C), for which the minimum inhibitory concentration (MIC) in the assay with Ralstonia solanacearum [12], in the assay on Pseudomonas syringae [2], in the assay with Bacillus subtilis [3], in the assay with Pseudomonas fluorescens [13] and in the assay with Erwinia amylovora [14] was 10 µg/mL (≈ 15.1 µM) in each case. Besides, the result in the assay with Galleria mellonella was Active.
Consider `CN[C@@H](CC(C)C)C(=O)N(C)[C@@H](Cc1ccccc1)C(=O)NCCc1ccccc1` [XENORTIDE A] (H-[NMeL]-[NMeF]-NHPhenethyl), for which the outcome in the assay on Xanthomonas campestris [5], in the assay with Ralstonia solanacearum [6], with Pseudomonas syringae [7], in the assay on Bacillus subtilis [8], in the assay on Mammaliicoccus lentus [9] and with Pseudomonas fluorescens [10] was inactive. The outcome in the assay with Erwinia amylovora [11], in the assay on Escherichia coli and with Nakaseomyces glabratus was inactive. Besides, the IC50 in the assay on Artemia salina was found to be 200 µg/mL (≈ 488 µM).
As to `CN[C@@H](CC(C)C)C(=O)N(C)[C@@H](Cc1ccccc1)C(=O)NCCc1c[nH]c2ccccc12` [XENORTIDE B], the result in the assay with Xanthomonas campestris [5], in the assay with Ralstonia solanacearum [6], with Pseudomonas syringae [7], in the assay on Bacillus subtilis [8], with Mammaliicoccus lentus [9] and in the assay with Pseudomonas fluorescens [10] was inactive. For the same compound, the result in the assay with Erwinia amylovora [11], in the assay on Escherichia coli and with Nakaseomyces glabratus was inactive. For the same compound, the IC50 with Artemia salina was determined as 200 µg/mL (≈ 446 µM).

For the origin of these results see ChEMBL document CHEMBL1157404, “Linear and cyclic peptides from the entomopathogenic bacterium Xenorhabdus nematophilus” (J Nat Prod, 2008).
